What is called Kd is the equilibrium constant for the complex coming apart.

Consider 167 variants from the RNAGym collection of RNA variant scans (doi:10.1038/nmeth.2970).

To fix the notation:
B1: NELF-E aptamer (parent)
chain: CCCAACGACUGCCGAGCGAGAUUACGCUUGAGCGCCCCACUGAGGAUGCCCACGGGCGAUUGGGGCACGG

Variants of B1 are the subject of this data set. The data set can be described thus: HiTS-RAP. The settings on record: with NELF-E (Drosophila). A digest of the protocol: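 Kd came from weighted Hill fits to the first binding curve, with intensities normalised to sequencing intensity and averaged per sequence, keeping only fits whose variance was below 1,000,000. That curve was imaged on an Illumina GAIIx flowcell, where sequenced aptamer DNA templates with a T7 promoter and ter site had been transcribed in situ by T7 RNA polymerase and halted by GST-Tus (30 minutes, 37°C). Before each image, clusters equilibrated for 30 minutes at room temperature with NELF-E-mOrange at 0.064 to 1000 nM in HEPES binding buffer.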
As to A4U G16U, the Kd came to 6.93 nM. With A5G C12G, the Kd was 6.02 nM. In the case of A5G C12U, the Kd came to 6.51 nM. A5G C12A: the Kd was found to be 5.04 nM. The same measure for A4U C51U: 7.05 nM. The value for A4U A31G was 6.99 nM. The same measure for A4U A31U: 7.69 nM. Consider A5G G16U, for which the Kd was determined as 7.42 nM. The value for A5G G16A was 6.56 nM. The same measure for A5G G63U: 12.1 nM. The same measure for A5G G63A: 14.1 nM. For A5C U29G, the Kd was 7.04 nM.

A4U C38U: the Kd turned out to be 6.95 nM. Take A4G G14U: the Kd was found to be 6.38 nM. As to A4G G14A, the Kd was 5.98 nM. The same measure for A4U A8U: 6.22 nM; for A4U A8G: 6.19 nM. A4G A31U: the Kd came to 6.57 nM.

As to A4G A31C, the Kd came to 4.18 nM. On to A4G A31G, for which the Kd was found to be 7.17 nM. The same measure for A4U G34A: 6.2 nM; for A5G A19G: 5.88 nM. The same measure for A5G A19U: 7.26 nM; for A4U C12G: 5.79 nM. The value for A4U C12U was 5.44 nM.

Take A4U C6U: the Kd came out at 6.4 nM. The value for A4U C6G was 5.99 nM; that for A4G G55C was 8.07 nM. The same measure for A4G G55A: 8.61 nM; for A4G G55U: 7.68 nM; for A4G G11A: 6.4 nM. The value for A4G G11U was 6.46 nM. As to A4U G63U, the Kd is 11.1 nM. A4U G63A: the Kd was determined as 13.6 nM.

With A4U G14A, the Kd is 6 nM. The same measure for A4U G14U: 6.79 nM; for A5G C27U: 5.87 nM; for A4G G45U: 8.32 nM. For the variant A4G G45A, the Kd was 85.6 nM. The value for A5C U22G was 6.87 nM; that for A4G G42U was 9.27 nM; that for A4G G42A was 45.2 nM. For the variant A4U C53U, the Kd was 3.61 nM. The same measure for A4U G56A: 10.8 nM. As to A4U C66U, the dissociation constant (Kd) was 5.14 nM.

With A4U, the Kd stood at 5.39 nM. The same measure for A4G U22A: 6.17 nM. Turning to A4G U22G, the Kd turned out to be 5.51 nM. As to A4G U22C, the Kd stood at 4.86 nM. The value for A4U U29C was 5.56 nM; that for A4U U29G was 5.91 nM; that for A4U U29A was 4.29 nM. As to A4G U60G, the Kd stood at 6.94 nM.

On to A4G U60A, for which the Kd came out at 10.6 nM. The same measure for A4G U60C: 9.89 nM; for A4G C27A: 5.54 nM. The value for A4G C27U was 4.47 nM; that for A4G C27G was 5.73 nM. The value for A5G G7A was 6.52 nM; that for A5G G7U was 6.59 nM; that for A5G A8G was 6.06 nM.

In the case of A5G A8C, the Kd is 9.31 nM. The same measure for A5G A8U: 6.29 nM; for A4U C9U: 5.8 nM; for A4U C9G: 5.93 nM.

A5G A46G: the Kd came to 15.3 nM. As to A5G A46U, the Kd turned out to be 90.8 nM. The same measure for A4G U23A: 5.89 nM; for A4G U23C: 4.96 nM; for A4G U23G: 5.42 nM.

Consider A4U U23G, for which the Kd was found to be 6.29 nM. The same measure for A5G U22G: 5.89 nM; for A5G U22C: 5.45 nM; for A5G G11A: 6.61 nM. The same measure for A5G G11U: 6.9 nM. The value for A5C U41G was 7.61 nM; that for A4G A59G was 40 nM; that for A4G A59U was 113 nM. With A4U C57U, the Kd amounted to 5.44 nM.

As to A5G C40U, the Kd was 60.2 nM. The value for A4U A19U was 5.66 nM.

On to A4U A19G, for which the Kd worked out at 6.92 nM. The value for A4U C25U was 4.95 nM. For the variant A4U C25G, the Kd is 5.99 nM. The value for A4U C13U was 5.19 nM. Consider A4U C13A, for which the dissociation constant (Kd) was found to be 4.82 nM. For the variant A4U C13G, the Kd was determined as 5.84 nM. The same measure for A4U A46G: 58.7 nM. The value for A4G C50U was 14.2 nM; that for A4G C50G was 10.4 nM; that for A4G C50A was 17.7 nM.

Consider A5G C50U, for which the Kd was determined as 21.6 nM. In the case of A5G C50G, the Kd is 6.45 nM. The value for A4U C50U was 12.7 nM.

As to A5G G65U, the Kd amounted to 6.76 nM. As to A5G C25G, the Kd amounted to 6.52 nM. The value for A4G U10A was 5.89 nM; that for A4G U10C was 5.06 nM.

Consider A4G U10G, for which the Kd worked out at 5.09 nM. The same measure for A5G C38U: 9.85 nM; for A4G A52C: 6.42 nM; for A4G A52G: 4.59 nM. The value for A4G A52U was 18.3 nM; that for A4U U41C was 66 nM; that for A4U U41A was 86.3 nM. The same measure for A4U U41G: 6.46 nM. Turning to A4G C53G, the Kd was 7.58 nM. The value for A4G C53U was 3.85 nM; that for A4G C53A was 6.64 nM; that for A4G G26A was 4.55 nM. The same measure for A4G G26U: 7.06 nM. The value for A4G G7C was 7.38 nM; that for A4G G7A was 6.95 nM. Regarding A4G G7U, the Kd is 6.07 nM.

In the case of A4G G44A, the Kd was found to be 54.3 nM. The same measure for A4G G44U: 7.66 nM; for A4U G65U: 6.16 nM; for A4U G65A: 5.54 nM.

Turning to A4G C9U, the Kd was 5.95 nM.

For the variant A4G C9A, the Kd stood at 6.66 nM.

Consider A4G C9G, for which the Kd was 5.74 nM. Regarding A4G C38A, the Kd amounted to 44.4 nM.

Regarding A4G C38U, the Kd was determined as 8.59 nM. The same measure for A4G C17A: 4.31 nM; for A4G C17U: 5.09 nM. The same measure for A4G C17G: 5.57 nM; for A4G G62U: 8.86 nM; for A4G G62A: 20.8 nM. The value for A4G C49U was 20.8 nM. In the case of A4G C40U, the equilibrium dissociation constant (Kd) was 64.8 nM.

For A4G C40G, the Kd stood at 6.29 nM. The same measure for A4G G58U: 13.2 nM; for A4U U22C: 5.97 nM; for A4U U22G: 5.86 nM. The value for A5G C13A was 5.36 nM; that for A5G C13U was 5.63 nM; that for A5G C13G was 5.6 nM. The value for A5C C6G was 5.97 nM; that for A5C C6A was 7.97 nM; that for A4G C13U was 4.78 nM. Regarding A4G C13G, the Kd came out at 5.3 nM. For A4G C13A, the Kd was 5.91 nM. As to A5G A59U, the Kd was 113 nM. The value for A5G A59G was 29.5 nM; that for A5G C37U was 10.4 nM.

For A4U A24G, the Kd worked out at 6.45 nM. The same measure for A5G U23A: 5.47 nM; for A5G U23C: 5.22 nM. As to A5G U23G, the Kd was 6.21 nM. As to A5G C53U, the Kd turned out to be 4.59 nM.

As to A5G C33U, the equilibrium dissociation constant (Kd) was 6.71 nM. The same measure for A4U G64A: 10.1 nM.

As for A5G G55A, the Kd amounted to 11.2 nM. The same measure for A5G G55U: 7.72 nM; for A5C U23G: 7.92 nM. The same measure for A4U G26A: 4.14 nM. The value for A4U G26U was 4.31 nM; that for A4G A67C was 5.34 nM; that for A4G A67G was 6.54 nM. On to A4G A67U, for which the Kd was determined as 6.47 nM. Regarding A5G C66U, the Kd is 6.42 nM. The same measure for A4G U61C: 66.2 nM; for A4G U61A: 37.8 nM; for A4G U61G: 9.81 nM. A4G U47A: the Kd was found to be 12.3 nM. The same measure for A4G U47G: 7.07 nM; for A4U A67G: 5.89 nM.
